Data published in ChEMBL document CHEMBL1240487, “Discovery of a potent, selective, and orally bioavailable pyridinyl-pyrimidine phthalazine aurora kinase inhibitor” (J Med Chem, 2010).
≈ marks a conversion by molar mass, not a printed value. Calls of active or inactive are those of the source. The rule behind the calls is not given here.

What was measured:
[1] = biological target: T1, Aurora kinase A/Targeting protein for Xklp2 (Homo sapiens, UniProt O14965); assay: Inhibition of Aurora A/TPX2 (1-43) by HTRF assay; type: protein-complex assay
T1 sequence (O14965 whole entry): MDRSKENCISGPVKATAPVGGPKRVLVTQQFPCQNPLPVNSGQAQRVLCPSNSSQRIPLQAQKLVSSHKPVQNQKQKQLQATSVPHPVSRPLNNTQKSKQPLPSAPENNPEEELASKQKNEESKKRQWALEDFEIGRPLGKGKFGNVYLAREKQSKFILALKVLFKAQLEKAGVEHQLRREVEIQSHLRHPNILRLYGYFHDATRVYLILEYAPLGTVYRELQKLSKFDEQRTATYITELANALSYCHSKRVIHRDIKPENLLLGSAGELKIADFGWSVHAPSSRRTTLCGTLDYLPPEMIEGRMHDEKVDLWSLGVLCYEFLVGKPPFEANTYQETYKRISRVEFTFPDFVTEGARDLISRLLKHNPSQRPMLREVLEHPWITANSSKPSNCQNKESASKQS
T1 sequence (Q9ULW0 whole entry): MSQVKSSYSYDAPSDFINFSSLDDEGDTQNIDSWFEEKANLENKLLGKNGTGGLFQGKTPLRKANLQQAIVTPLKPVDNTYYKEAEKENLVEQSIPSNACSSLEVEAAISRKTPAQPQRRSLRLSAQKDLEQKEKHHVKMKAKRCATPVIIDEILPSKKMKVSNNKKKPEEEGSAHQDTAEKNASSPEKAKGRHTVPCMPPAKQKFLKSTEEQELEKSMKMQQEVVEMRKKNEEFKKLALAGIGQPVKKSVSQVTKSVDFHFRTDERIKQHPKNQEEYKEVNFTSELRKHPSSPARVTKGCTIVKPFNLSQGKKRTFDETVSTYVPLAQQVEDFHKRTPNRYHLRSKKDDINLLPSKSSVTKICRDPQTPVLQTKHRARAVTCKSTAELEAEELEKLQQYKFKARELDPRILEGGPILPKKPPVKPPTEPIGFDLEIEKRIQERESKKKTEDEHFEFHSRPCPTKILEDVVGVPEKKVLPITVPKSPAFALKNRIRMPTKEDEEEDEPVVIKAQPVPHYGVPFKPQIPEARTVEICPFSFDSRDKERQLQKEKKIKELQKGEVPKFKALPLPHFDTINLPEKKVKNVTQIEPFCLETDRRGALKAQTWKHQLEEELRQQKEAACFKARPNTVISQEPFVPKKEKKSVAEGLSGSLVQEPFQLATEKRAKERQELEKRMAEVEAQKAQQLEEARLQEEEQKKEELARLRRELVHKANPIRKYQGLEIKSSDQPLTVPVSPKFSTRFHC
Summary of the method: (§1)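 Enzyme inhibition was run with ATP at its Km for each kinase. Values are averages of at least two determinations.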

Aurora kinase B [2] = biological target: T2, Aurora kinase B (Homo sapiens, UniProt Q96GD4); assay: Inhibition of Aurora B by HTRF assay; summary of the method: as §1
T2 sequence (Q96GD4 whole entry): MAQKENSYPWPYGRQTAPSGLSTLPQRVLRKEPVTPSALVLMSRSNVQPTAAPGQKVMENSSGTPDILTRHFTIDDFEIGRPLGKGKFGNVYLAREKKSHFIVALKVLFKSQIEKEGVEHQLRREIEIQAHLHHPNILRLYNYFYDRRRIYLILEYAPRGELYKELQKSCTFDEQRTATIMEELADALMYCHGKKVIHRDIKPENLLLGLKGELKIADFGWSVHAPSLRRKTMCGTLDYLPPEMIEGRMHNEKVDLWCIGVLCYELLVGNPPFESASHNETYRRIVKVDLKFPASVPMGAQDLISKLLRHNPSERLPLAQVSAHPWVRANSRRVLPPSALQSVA

[3] = Clearance in Sprague-Dawley rat at 0.5 mg/kg, iv and 2 mg/kg, po; type: ADME, organism-based; details: in vivo
[4] = Oral bioavailability in Sprague-Dawley rat at 2 mg/kg; type: ADME, organism-based; details: in vivo
[5] = Intrinsic clearance in rat liver microsomes at 1 uM after up to 40 mins; type: ADME, Microsome
[6] = Aqueous equilibrium solubility of the compound in 0.01N HCL; type: physicochemical
Aurora kinase B [7] = biological target: T2, Aurora kinase B; assay: Inhibition of aurora B autophosphorylation in human HeLa cells at 1 uM after 3 hrs by Western blotting

| IC50 [1] | IC50 (Aurora kinase B [2]) | other results | SMILES |
| --- | --- | --- | --- |
| 964 nM | 251 nM | – | CNc1nccc(-c2cccnc2Oc2ccc(NC(=O)c3cccc(Oc4ccccc4)c3)cc2C)n1 |
| 62 nM | 17 nM | – | CNc1nccc(-c2cccnc2Oc2ccc(NC(=O)c3ccccc3Nc3ccccc3)cc2C)n1 |
| > 25000 nM | > 25000 nM | – | CNc1nccc(-c2cccnc2Oc2ccc(NC(=O)c3ccccc3Cl)cc2C)n1 |
| – | – | clearance [3]: 14.5 mL/min/kg; bioavailability [4]: < 1%; microsomal CLint at 1 µM [5]: 338 µL/min/mg; solubility thermodynamic [6]: 16 µg/mL (≈ 31.6 µM) | CNc1nccc(-c2cccnc2Oc2ccc(NC(=O)c3cc(F)ccc3Nc3ccccc3)cc2)n1 |
| 149 nM | 22 nM | solubility thermodynamic [6]: 159 µg/mL (≈ 320 µM) | CNc1nccc(-c2cccnc2Oc2ccc(Nc3nnc(-c4ccccc4)c4ccccc34)cc2)n1 |
| 1540 nM | 56 nM | – | CNc1nccc(-c2cccnc2Oc2ccc(NC(=O)c3ccccc3Oc3ccccc3)cc2C)n1 |
| – | 542 nM | – | CNc1nccc(-c2cccnc2Oc2ccc(NC(=O)c3ccc(Oc4ccccc4)cc3)cc2C)n1 |
| 2340 nM | 335 nM | – | CNc1nccc(-c2cccnc2Oc2ccc(NC(=O)c3ccc(Cl)cc3)cc2C)n1 |
| 1550 nM | 430 nM | – | CNc1nccc(-c2cccnc2Oc2ccc(NC(=O)c3cccc(Cl)c3)cc2C)n1 |
| – | – | Activity (Aurora kinase B [7]): Active | CCN(CCCOc1ccc2c(Nc3cc(CC(=O)Nc4cccc(F)c4)[nH]n3)ncnc2c1)CCOP(=O)(O)O |
| – | – | clearance [3]: 26.7 mL/min/kg; microsomal CLint at 1 µM [5]: 467 µL/min/mg; solubility thermodynamic [6]: 23 µg/mL (≈ 45.4 µM) | CNc1nccc(-c2cccnc2Oc2ccc(NC(=O)c3ccccc3Nc3ccc(F)cc3)cc2)n1 |
| > 1000 nM | 110 nM | – | CNc1nccc(-c2cccnc2Oc2ccc(NC(=O)c3ccccc3Nc3ccccc3)c(C)c2)n1 |
